The source made the active and inactive calls. The calls are words filed in the database; no cut-off is given here.
Columns and labels:
[1] = Binding affinity to synthetic c-KIT2 G-quadruplex DNA assessed as change in melting temperature at 4 mol equiv in presence of 20 mM KCl buffer by circular dichroism spectroscopic analysis
Summary of the method: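 CD melting as for other targets (20-100 °C, 1 °C/min, 10 µM folded G4, ligand 4 equiv), but in 5 mM potassium phosphate with 20 mM KCl; c-kit2 read at 264 nm as parallel G4. ΔTm from fitted Tm, duplicate average.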

[2] = Binding affinity to synthetic telomere 23 parallel G-quadruplex DNA assessed as change in melting temperature at 4 mol equiv in presence of 100 mM KCl buffer by circular dichroism spectroscopic analysis
Summary of the method: (§1)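 CD melting, 20-100 °C at 1 °C/min, signal at 264 (parallel), 290 (antiparallel) or 280 nm (duplex). G4 DNA 10 µM or duplex 15 µM, folded by heating at 90 °C 5 min and slow cooling, in 10 mM potassium phosphate (c-kit1, Tel23, Tel26) or lithium phosphate (Tel23-p, ds12) pH 7.0 with 100 mM KCl. Ligand 4 equiv; Tm by curve fit, ΔTm vs DNA alone; duplicate average.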

[3] = Effect on synthetic c-KIT2 G-quadruplex DNA topology at 4 mol equiv by circular dichroism spectroscopic analysis
Summary of the method: (§2)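 CD spectra at 20 °C, 230-360 nm, 3 scans averaged, baseline subtracted; 10 µM G4 or 15 µM duplex in potassium- or lithium-phosphate pH 7.0 buffers with 100 mM KCl (c-kit2, c-myc: 5 mM potassium phosphate, 20 mM KCl); ligand 4 molar equiv added to folded DNA from 6 mM DMSO stock.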

[4] = Induction of G-quadruplex formation in synthetic unfolded telomere 23 DNA assessed as increase in molar ellipticity after 10 mins in absence of metal cation by circular dichroism titration method
Summary of the method: (§3)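 CD titration without metal ions: unfolded oligonucleotide 12-15 µM in 50 mM Tris; ligand added in 0.5 equiv steps, spectrum recorded 10 min after each addition at 20 °C, 230-360 nm, 3 scans averaged.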

[5] = Binding affinity to synthetic c-MYC G-quadruplex DNA assessed as change in melting temperature at 4 mol equiv in presence of 20 mM KCl buffer by circular dichroism spectroscopic analysis
[6] = Ratio of IC50 for human U2OS cells to stabilization of nuclear G-quadruplex DNA in human U2OS cells
[7] = Binding affinity to 5'-FAM/3'-TAMRA labeled c-MYC G-quadruplex DNA (unknown origin) assessed as change in melting temperature at 4:1 ligand:DNA ratio in presence of 20 mM KCl buffer by FRET assay
Summary of the method: (§4)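 FRET melting of FAM/TAMRA-labelled G4 oligos (400 nM, annealed 85 °C 10 min) with ligand at 4 equiv, same buffers as CD (20 mM KCl for c-kit2 and c-myc; 100 mM KCl for telomeric parallel form, annealed at high concentration). Excitation 450-495 nm, emission 515-545 nm, read every 0.5 °C over 30-100 °C; ΔTm by curve fit; duplicate runs averaged.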

[8] = Effect on synthetic c-MYC G-quadruplex DNA topology at 4 mol equiv by circular dichroism spectroscopic analysis; summary of the method: as §2
[9] = Binding affinity to 5' and 3'-terminal G-tetrads of synthetic c-KIT2 G12T/G21T double mutant parallel G-quadruplex DNA in presence of 20 mM KCl solution by NMR spectroscopic analysis
Summary of the method: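 1H NMR titration at 25 °C, 700 MHz, water-suppressed 1D spectra; DNA 0.2-0.5 mM strand in H2O/D2O 9:1. Myc22 in 25 mM KH2PO4, 70 mM KCl, 0.2 mM EDTA, pH 7.0; c-kit2 T12/T21 in 5 mM KH2PO4, 20 mM KCl, 0.2 mM EDTA, pH 6.8. Ligand in DMSO-d6 added stepwise into the tube; imino proton shifts followed.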

[10] = Induction of parallel G-quadruplex formation in synthetic unfolded c-KIT1 DNA assessed as increase in molar ellipticity after 10 mins by in absence of metal cation circular dichroism titration method; summary of the method: as §3
[11] = Binding affinity to 5'-FAM/3'-TAMRA labeled c-KIT2 G-quadruplex DNA (unknown origin) assessed as change in melting temperature at 4:1 ligand:DNA ratio in presence of 20 mM KCl buffer by FRET assay; summary of the method: as §4
[12] = Effect on synthetic telomere 23 G-quadruplex DNA topology at 4 mol equiv by circular dichroism spectroscopic analysis; summary of the method: as §2
[13] = Cytotoxicity against human HCT116 cells assessed as cell killing after 24 hrs by MTT assay; type: functional, cell-based; conditions: HCT-116, 24 h
Summary of the method: (§5)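 U2OS and HCT116 in DMEM with 10% FBS, 1% L-glutamine, seeded at 40000 cells/ml; 24 h later exposed for 1 h or 24 h, then drug-free medium 1-2 days. MTT 1 h at 37 °C, DMSO solubilisation, absorbance 595 nm. IC50 by linear regression; two independent experiments in triplicate, mean ± SE.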

[14] = Effect on synthetic self-complementary DNA 12-mer duplex topology at 4 mol equiv in presence of K+ ions by circular dichroism spectroscopic analysis; summary of the method: as §2
U2OS [15] = assay: Cytotoxicity against human U2OS cells assessed as cell death after 24 hrs by microscopic analysis; type: cell-based
U2OS [16] = assay: Cytotoxicity against human U2OS cells assessed as cell killing after 24 hrs by MTT assay; type: functional, cell-based; summary of the method: as §5
U2OS [17] = assay: Cytotoxicity against human U2OS cells assessed as cell death after 24 hrs by FACS analysis; type: cell-based
[18] = Induction of parallel G-quadruplex formation in synthetic unfolded c-KIT2 DNA assessed as increase in molar ellipticity after 10 mins in absence of metal cation by circular dichroism titration method; summary of the method: as §3
[19] = Effect on synthetic c-KIT1 G-quadruplex DNA topology at 4 mol equiv by circular dichroism spectroscopic analysis; summary of the method: as §2
[20] = Binding affinity to synthetic telomere 23 G-quadruplex DNA assessed as change in melting temperature at 4 mol equiv in presence of 100 mM KCl buffer by circular dichroism spectroscopic analysis; summary of the method: as §1
[21] = Binding affinity to synthetic c-MYC G-quadruplex DNA assessed as increase in thermal stability at 1:1 to 2:1 ligand:DNA ratio in presence of 20 mM KCl buffer by circular dichroism spectroscopic analysis
Summary of the method: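 CD melting in 5 mM potassium phosphate, 20 mM KCl, 10 µM folded G4, heated 20-100 °C at 1 °C/min; ligand:DNA ratios 1:1, 2:1 and 4:1 compared; Tm from curve fit.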

[22] = Binding affinity to synthetic self-complementary DNA 12-mer duplex assessed as change in melting temperature at 4 mol equiv in presence of 100 mM KCl buffer by circular dichroism spectroscopic analysis; summary of the method: as §1
[23] = Binding affinity to synthetic c-KIT1 G-quadruplex DNA assessed as change in melting temperature at 4 mol equiv in presence of 100 mM KCl buffer by circular dichroism spectroscopic analysis; summary of the method: as §1
[24] = Effect on preformed synthetic c-MYC parallel G-quadruplex DNA topology in tris buffer after 10 mins by circular dichroism titration method

Br.O=Cc1c(-c2ccccc2)nc2n1ccc1nc(-c3ccccc3)c(/C=N/NC3=NCCN3)n12
ΔTm [1]: 9.5 °C
ΔTm [2]: 9.1 °C
Activity [3]: inactive
Activity [4]: inactive
ΔTm [5]: > 20 °C
Ratio [6]: 4
ΔTm [7]: > 20 °C
Activity [8]: inactive
Activity [9]: Active
Activity [10]: inactive
ΔTm [11]: 15 °C
Activity [12]: inactive
IC50 [13]: 0.407 µM
Activity [14]: inactive
Activity (U2OS [15]): Non-toxic
IC50 (U2OS [16]): 0.845 µM
Activity (U2OS [17]): Non-toxic
Activity [18]: inactive
Activity [19]: inactive
ΔTm [20]: -2.4 °C
Activity [21]: Active
ΔTm [22]: -0.8 °C
ΔTm [23]: 2.7 °C
Activity [24]: inactive

From ChEMBL document CHEMBL3826876, “Toward the Development of Specific G-Quadruplex Binders: Synthesis, Biophysical, and Biological Studies of New Hydrazone Derivatives” (J Med Chem, 2016)
